Experimental findings from ChEMBL document CHEMBL1131263, “Substituted tetrahydropyrrolo[2,1-b]oxazol-5(6H)-ones and tetrahydropyrrolo[2,1-b]thiazol-5(6H)-ones as hypoglycemic agents” (1998) are described below.

The test system of assay [1] is Mus musculus. In words: In vivo lowering of blood glucose levels in diabetic obese ob/ob mice by measuring postprandial blood glucose level on day1 after 4 hours at 300 uM/kg oral dose. Format: functional. The method in brief: (§1)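 Adult male C57BL ob/ob mice, fed, grouped (6/group) and matched for blood glucose on day 0; mice under 150 mg/dL excluded. Oral dosing in the morning on days 1-3, vehicle 0.5% CMC with 0.2% Tween-80. Significance versus vehicle.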

Assay [2] in a line: lowest concentration at which glucose utilized was greater than or equal to 140% of control value tested in a glucose utilization L6 myocyte in vitro assay. Format: functional, Rattus norvegicus. The method in brief:
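Differentiated rat L6 myotubes (day 11 or 13 after plating) exposed 20 h to compound in serum-free DMEM with 15 mM glucose and 1% final DMSO. Tested in quadruplicate at 3, 10, 30, 100, 300 µM. Glucose left in the medium read by glucose oxidase. Value is the lowest concentration giving at least 40% more utilization than control.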

Assay [3] deals with Mus musculus. In words: In vivo lowering of blood glucose levels in diabetic obese ob/ob mice by measuring postprandial blood glucose level on day 3 after 8 hours at 300 uM/kg oral dose. It is filed as functional. The method in brief: as §1
Assay [4] relates to Mus musculus. The experiment in a line: In vivo lowering of blood glucose levels in diabetic obese ob/ob mice by measuring postprandial blood glucose level on day 3 after 4 hours at 300 uM/kg oral dose. It is filed as functional. The method in brief: as §1
Assay [5] concerns Mus musculus. The experiment in a line: In vivo lowering of blood glucose levels in diabetic obese ob/ob mice, measuring postprandial blood glucose level on day 3 after 2 hours at 300 uM/kg oral dose. Format: functional. The method in brief:
as §1

In assay [6] the test system is Mus musculus. In words: In vivo lowering of blood glucose levels in diabetic obese ob/ob mice, measuring postprandial blood glucose level on day1 after 2 hours at 300 uM/kg oral dose. Format: functional. The method in brief:
as §1

In assay [7] the test system is Mus musculus. In words: compound was tested in vivo for lower blood glucose levels in diabetic obese ob/ob mice by measuring postprandial blood glucose level on day 3 after 8 hours at 200 uM/kg oral dose. It is filed as functional. The method in brief: as §1
The test system of assay [8] is Mus musculus. In words: compound was tested in vivo for lower blood glucose levels in diabetic obese ob/ob mice by measuring postprandial blood glucose level on day1 after 4 hours at 200 uM/kg oral dose. Format: functional. The method in brief:
as §1

The test system of assay [9] is Mus musculus. The experiment in a line: compound was tested in vivo for lower blood glucose levels in diabetic obese ob/ob mice by measuring postprandial blood glucose level on day 3 after 2 hours at 200 uM/kg oral dose. It is filed as functional. The method in brief: as §1
The subject of assay [10] is Mus musculus. In words: compound was tested in vivo for lower blood glucose levels in diabetic obese ob/ob mice by measuring postprandial blood glucose level on day1 after 2 hours at 200 uM/kg oral dose. It is filed as functional. The method in brief:
as §1

The test system of assay [11] is Mus musculus. The experiment in a line: compound was tested in vivo for lower blood glucose levels in diabetic obese ob/ob mice by measuring postprandial blood glucose level on day 3 after 4 hours at 200 uM/kg oral dose. It is filed as functional. The method in brief:
as §1

In assay [12] the test system is Mus musculus. The experiment in a line: compound was tested in vivo for lower blood glucose levels in diabetic obese ob/ob mice by measuring postprandial blood glucose level on day1 after 4 hours at 300 uM/kg oral dose *p < 0.05. It is filed as functional. The method in brief: as §1
The nature of assay [13]: compound was tested in vivo for lower blood glucose levels in diabetic obese ob/ob mice by measuring postprandial blood glucose level on day1 after 4 hours at 15.86 uM/kg oral dose. It is filed as functional, Mus musculus. The method in brief: as §1
Assay [14] can be described thus: compound was tested in vivo for lower blood glucose levels in diabetic obese ob/ob mice by measuring postprandial blood glucose level on day1 after 2 hours at 15.86 uM/kg oral dose. Format: functional, Mus musculus. The method in brief:
as §1

Consider `CC(=O)N1C[C@@H](COc2ccc(Cl)cc2)O[C@@H]1c1ccc(Cl)c(Cl)c1`, for which the Efficacy in the assay on Mus musculus [1] came to 26%; with Mus musculus [3], 61%; with Mus musculus [4], 70%; in the assay with Mus musculus [5], 69%; in the assay on Mus musculus [6], 8%. The “Lowest effective concentration for glucose utilization ≥140% of control” value in assay [2] was 30 µM.

On to `O=C1CC[C@]2(c3ccc(Cl)cc3)O[C@H](COc3ccc(Cl)cc3)CN12`, for which the Efficacy is listed as -26% in the assay on Mus musculus [7]; 46% with Mus musculus [8]; 14% in the assay with Mus musculus [9]; 31% in the assay with Mus musculus [10]; -15% with Mus musculus [11]. In assay [2], the “Lowest effective concentration for glucose utilization ≥140% of control” value worked out at 30 µM.

Regarding `O=C1C[C@@H]2O[C@@H](CO)CN12`, the Efficacy in the assay on Mus musculus [7] was found to be 44%; in the assay on Mus musculus [8], 86%; in the assay with Mus musculus [9] it was 53%; in the assay with Mus musculus [10], 66%; with Mus musculus [11] it was 23%. Besides, the “Lowest effective concentration for glucose utilization ≥140% of control” value in assay [2] stood at 30 µM.

On to `OCc1cc(-c2ccc(C(F)(F)F)cc2)no1`, for which the “Lowest effective concentration for glucose utilization ≥140% of control” value in [2] was 100 µM. In addition, the Efficacy is 50% in the assay on Mus musculus [3]; 48% with Mus musculus [4]; 52% in the assay on Mus musculus [12]; 6% with Mus musculus [5]; 14% with Mus musculus [6].

For `CC(C)C(N)C(=O)NC(C(=O)O)C(O)[C@H]1CN2C(=O)C[C@@H]2O1` (stereo partly specified), the Efficacy in assay [13] and in [14] was 63% each time. The “Lowest effective concentration for glucose utilization ≥140% of control” value in [2] was determined as 10 µM.

In the case of `O=C1CC[C@]2(c3ccc(Cl)cc3)S[C@@H](COc3ccc(Cl)cc3)CN12`, the Efficacy with Mus musculus [1] was 3%; with Mus musculus [3], 35%; in the assay with Mus musculus [4], 48%; in the assay with Mus musculus [5], 44%; with Mus musculus [6], 9%. Also, in assay [2], the “Lowest effective concentration for glucose utilization ≥140% of control” value was 10 µM.

For the molecule `COc1ccc([C@]23CCC(=O)N2C[C@@H](COc2ccc(Cl)cc2)O3)cc1`, the Efficacy in the assay with Mus musculus [1] was 3%; in the assay on Mus musculus [3], 12%; in the assay with Mus musculus [4], -27%; in the assay with Mus musculus [5], -5%; in the assay with Mus musculus [6], -12%. In assay [2], the “Lowest effective concentration for glucose utilization ≥140% of control” value is 30 µM.

Turning to `O=C1CC[C@]2(c3cccnc3)O[C@H](COc3ccc(Cl)cc3)CN12`, the Efficacy in the assay on Mus musculus [1] worked out at 20%; in the assay on Mus musculus [3] it was 35%; with Mus musculus [4], 22%; with Mus musculus [5], 1%; in the assay on Mus musculus [6], 22%. Also, the “Lowest effective concentration for glucose utilization ≥140% of control” value in [2] was found to be 300 µM.

For `O=C1CC[C@]2(c3ccc(-c4ccccc4)cc3)O[C@H](COc3ccc(Cl)cc3)CN12`, the Efficacy in the assay on Mus musculus [1] is 17%; in the assay with Mus musculus [3] it was 7%; in the assay on Mus musculus [4] it was 35%; with Mus musculus [5], 20%; in the assay on Mus musculus [6], 16%. Moreover, the “Lowest effective concentration for glucose utilization ≥140% of control” value in assay [2] is 10 µM.
